Experimental data from ChEMBL document CHEMBL2062385, “Bone-targeting glycol and NSAIDS ester prodrugs of rhein: synthesis, hydroxyapatite affinity, stability, anti-inflammatory, ulcerogenicity index and pharmacokinetics studies” (Eur J Med Chem, 2012).
Active and inactive are the calls of the source. The rule behind the calls is not given here.

System: Hydroxyapatite
Assay: Binding affinity to bone mineral hydroxyapatite after 30 mins by RP-HPLC analysis
Conditions: not given
Procedure, shortened: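 Each compound (10 mL, 0.1 mmol/L in water) stirred vigorously with 20, 40 or 80 mg hydroxyapatite for 30 min. Then analysed by HPLC on C18 with methanol/0.1% H3PO4 90:10 (pH 2.3), 25 °C, 1.0 mL/min, 254 nm detection. n = 3.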
For `CC(=O)Oc1cccc2c1C(=O)c1c(OC(C)=O)cc(C(=O)O)cc1C2=O` [DIACEREIN], the Activity was “Active”. In the case of `CC(=O)Oc1cccc2c1C(=O)c1c(OC(C)=O)cc(C(=O)OCCOCCOCCO)cc1C2=O`, the Activity is reported as “Active”. For `CC(C)Cc1ccc(C(C)C(=O)OCCOC(=O)c2cc(O)c3c(c2)C(=O)c2cccc(O)c2C3=O)cc1` (stereo not given), the Activity was “Active”. For `CC(=O)Oc1ccccc1C(=O)OCCOC(=O)c1cc(O)c2c(c1)C(=O)c1cccc(O)c1C2=O`, the Activity was “Active”. For `CC(C)Cc1ccc(C(C)C(=O)OCCOCCOCCOC(=O)c2cc(O)c3c(c2)C(=O)c2cccc(O)c2C3=O)cc1` (stereo not given), the Activity was “Active”. In the case of `O=C(OCCOCCO)c1cc(O)c2c(c1)C(=O)c1cccc(O)c1C2=O`, the Activity is reported as “Active”. For `O=C(OCCOCCOCCO)c1cc(O)c2c(c1)C(=O)c1cccc(O)c1C2=O`, the Activity was “Active”. For `COc1ccc2cc(C(C)C(=O)OCCOC(=O)c3cc(OC(C)=O)c4c(c3)C(=O)c3cccc(OC(C)=O)c3C4=O)ccc2c1` (stereo not given), the Activity was “Active”. In the case of `CC(=O)Oc1cccc2c1C(=O)c1c(OC(C)=O)cc(C(=O)OCCOCCO)cc1C2=O`, the Activity is reported as “Active”. For `CC(=O)Oc1ccccc1C(=O)OCCOC(=O)c1cc(OC(C)=O)c2c(c1)C(=O)c1cccc(OC(C)=O)c1C2=O`, the Activity was “Active”. For `COc1ccc2c(c1)c(CC(=O)OCCOC(=O)c1cc(OC(C)=O)c3c(c1)C(=O)c1cccc(OC(C)=O)c1C3=O)c(C)n2C(=O)c1ccc(Cl)cc1`, the Activity was “Active”.

System: Mus musculus
Assay: Ulcerogenic activity in Kunming mouse assessed as ulcer index at 1 mmol/kg, po measured after 4 hrs
Type: toxicity, organism-based
Conditions: in vivo
Procedure, shortened: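 Kunming mice of either sex (18-22 g), ten per group, fasted from food and water for 24 h. Then given 1.0 mmol/kg orally as a suspension in 1% methylcellulose. Killed at 4 h; stomachs fixed 30 min in 10% formaldehyde, opened along the greater curvature and ulcers measured under a magnifier. Ulcer index = summed lesion length (mm) per stomach averaged over 10 animals.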
For `CC(C)Cc1ccc(C(C)C(=O)OCCOC(=O)c2cc(O)c3c(c2)C(=O)c2cccc(O)c2C3=O)cc1` (stereo not given), the UI was 5.8. `CC(C)Cc1ccc(C(C)C(=O)OCCOCCOCCOC(=O)c2cc(O)c3c(c2)C(=O)c2cccc(O)c2C3=O)cc1` (stereo not given) gave a UI of 5.8.

System: not listed separately
Assay: Prodrug conversion at pH 1.2 assessed as hydrolysis up to 24 hrs by HPLC analysis
Type: physicochemical
Conditions: buffer, pH 1.2, 24 h
Procedure, shortened: (§1)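 Prodrugs held at 37 °C for up to 24 h in phosphate-buffered saline adjusted to pH 1.2 or pH 7.4. Samples taken at set intervals. Released parent drugs quantified by C18 HPLC with methanol/0.1% H3PO4 90:10 (pH 2.3), 25 °C, 1.0 mL/min, 254 nm. Run in triplicate.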
In the case of `CC(=O)Oc1cccc2c1C(=O)c1c(OC(C)=O)cc(C(=O)OCCOCCOCCO)cc1C2=O`, the Drug metabolism is reported as “Active”. In the case of `CC(C)Cc1ccc(C(C)C(=O)OCCOC(=O)c2cc(O)c3c(c2)C(=O)c2cccc(O)c2C3=O)cc1` (stereo not given), the Drug metabolism is reported as “Active”. With `CC(=O)Oc1ccccc1C(=O)OCCOC(=O)c1cc(O)c2c(c1)C(=O)c1cccc(O)c1C2=O` the Drug metabolism was “Active”. In the case of `CC(C)Cc1ccc(C(C)C(=O)OCCOCCOCCOC(=O)c2cc(O)c3c(c2)C(=O)c2cccc(O)c2C3=O)cc1` (stereo not given), the Drug metabolism is reported as “Active”. With `O=C(OCCOCCO)c1cc(O)c2c(c1)C(=O)c1cccc(O)c1C2=O` the Drug metabolism was “Active”. With `O=C(OCCOCCOCCO)c1cc(O)c2c(c1)C(=O)c1cccc(O)c1C2=O` the Drug metabolism was “Active”. For `COc1ccc2cc(C(C)C(=O)OCCOC(=O)c3cc(OC(C)=O)c4c(c3)C(=O)c3cccc(OC(C)=O)c3C4=O)ccc2c1` (stereo not given), the Drug metabolism was “Active”. In the case of `CC(=O)Oc1cccc2c1C(=O)c1c(OC(C)=O)cc(C(=O)OCCOCCO)cc1C2=O`, the Drug metabolism is reported as “Active”. For `CC(=O)Oc1ccccc1C(=O)OCCOC(=O)c1cc(OC(C)=O)c2c(c1)C(=O)c1cccc(OC(C)=O)c1C2=O`, the Drug metabolism was “Active”. For `COc1ccc2c(c1)c(CC(=O)OCCOC(=O)c1cc(OC(C)=O)c3c(c1)C(=O)c1cccc(OC(C)=O)c1C3=O)c(C)n2C(=O)c1ccc(Cl)cc1`, the Drug metabolism was “Active”.

System: Mus musculus
Assay: Antiinflammatory activity in Kunming mouse assessed as inhibition of xylene-induced auricle tumefaction at 0.2 mmol/kg, po qd administered prior to challenge for 5 days measured 30 mins post challenge
Type: functional
Conditions: not given
Procedure, shortened: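 Male Kunming mice (18-22 g), ten per group, dosed once daily for 5 days at 0.2 mmol/kg; controls got 0.9% NaCl. A 7 mm filter soaked in xylene was held on the right ear for 30 s, 1 h after the last dose. Mice were killed 30 min later and 7 mm ear punches taken. Inhibition = (1 − a/b)×100%, from tumefaction degree of control and test groups.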
For `O=C(O)Cc1ccccc1Nc1c(Cl)cccc1Cl` [DICLOFENAC], the inhibition in vivo at 200 µmol/kg was 41.9%. With `CC(=O)Oc1cccc2c1C(=O)c1c(OC(C)=O)cc(C(=O)O)cc1C2=O` [DIACEREIN] the inhibition in vivo at 200 µmol/kg was 29.2%. `CC(=O)Oc1cccc2c1C(=O)c1c(OC(C)=O)cc(C(=O)OCCOCCOCCO)cc1C2=O` gave an inhibition in vivo at 200 µmol/kg of 19.5%. Compound `CC(C)Cc1ccc(C(C)C(=O)OCCOC(=O)c2cc(O)c3c(c2)C(=O)c2cccc(O)c2C3=O)cc1` (stereo not given) has an inhibition in vivo at 200 µmol/kg of 41.2%. For `CC(=O)Oc1ccccc1C(=O)OCCOC(=O)c1cc(O)c2c(c1)C(=O)c1cccc(O)c1C2=O`, the inhibition in vivo at 200 µmol/kg was 19.6%. For `CC(C)Cc1ccc(C(C)C(=O)OCCOCCOCCOC(=O)c2cc(O)c3c(c2)C(=O)c2cccc(O)c2C3=O)cc1` (stereo not given), the inhibition in vivo at 200 µmol/kg was 33.9%. With `O=C(OCCOCCO)c1cc(O)c2c(c1)C(=O)c1cccc(O)c1C2=O` the inhibition in vivo at 200 µmol/kg was 17.2%. For `O=C(OCCOCCOCCO)c1cc(O)c2c(c1)C(=O)c1cccc(O)c1C2=O`, the inhibition in vivo at 200 µmol/kg was 17.4%. Compound `COc1ccc2cc(C(C)C(=O)OCCOC(=O)c3cc(OC(C)=O)c4c(c3)C(=O)c3cccc(OC(C)=O)c3C4=O)ccc2c1` (stereo not given) has an inhibition in vivo at 200 µmol/kg of 24.4%. `CC(=O)Oc1cccc2c1C(=O)c1c(OC(C)=O)cc(C(=O)OCCOCCO)cc1C2=O` showed an inhibition in vivo at 200 µmol/kg of 15%. `CC(=O)Oc1ccccc1C(=O)OCCOC(=O)c1cc(OC(C)=O)c2c(c1)C(=O)c1cccc(OC(C)=O)c1C2=O` showed an inhibition in vivo at 200 µmol/kg of 19.9%. `COc1ccc2c(c1)c(CC(=O)OCCOC(=O)c1cc(OC(C)=O)c3c(c1)C(=O)c1cccc(OC(C)=O)c1C3=O)c(C)n2C(=O)c1ccc(Cl)cc1` gave an inhibition in vivo at 200 µmol/kg of 23.4%.

System: not listed separately
Assay: Prodrug conversion at pH 7.4 assessed as hydrolysis up to 24 hrs by HPLC analysis
Type: physicochemical
Conditions: buffer, pH 7.4, 24 h
Procedure, shortened: as §1
With `CC(=O)Oc1cccc2c1C(=O)c1c(OC(C)=O)cc(C(=O)OCCOCCOCCO)cc1C2=O` the Drug metabolism was “Active”. With `CC(C)Cc1ccc(C(C)C(=O)OCCOC(=O)c2cc(O)c3c(c2)C(=O)c2cccc(O)c2C3=O)cc1` (stereo not given) the Drug metabolism was “Active”. With `CC(=O)Oc1ccccc1C(=O)OCCOC(=O)c1cc(O)c2c(c1)C(=O)c1cccc(O)c1C2=O` the Drug metabolism was “Active”. With `CC(C)Cc1ccc(C(C)C(=O)OCCOCCOCCOC(=O)c2cc(O)c3c(c2)C(=O)c2cccc(O)c2C3=O)cc1` (stereo not given) the Drug metabolism was “Active”. In the case of `O=C(OCCOCCO)c1cc(O)c2c(c1)C(=O)c1cccc(O)c1C2=O`, the Drug metabolism is reported as “Active”. In the case of `O=C(OCCOCCOCCO)c1cc(O)c2c(c1)C(=O)c1cccc(O)c1C2=O`, the Drug metabolism is reported as “Active”. For `COc1ccc2cc(C(C)C(=O)OCCOC(=O)c3cc(OC(C)=O)c4c(c3)C(=O)c3cccc(OC(C)=O)c3C4=O)ccc2c1` (stereo not given), the Drug metabolism was “Active”. With `CC(=O)Oc1cccc2c1C(=O)c1c(OC(C)=O)cc(C(=O)OCCOCCO)cc1C2=O` the Drug metabolism was “Active”. In the case of `CC(=O)Oc1ccccc1C(=O)OCCOC(=O)c1cc(OC(C)=O)c2c(c1)C(=O)c1cccc(OC(C)=O)c1C2=O`, the Drug metabolism is reported as “Active”. For `COc1ccc2c(c1)c(CC(=O)OCCOC(=O)c1cc(OC(C)=O)c3c(c1)C(=O)c1cccc(OC(C)=O)c1C3=O)c(C)n2C(=O)c1ccc(Cl)cc1`, the Drug metabolism was “Active”.
